Source: ChEMBL document CHEMBL4706666, “Targeting Cysteine Located Outside the Active Site: An Effective Strategy for Covalent ALKi Design” (J Med Chem, 2021)
pIC50: −log10 of the molar value. Calls of active or inactive are those of the source. No cut-off for these calls is given here.

Columns and labels:
NCI-H3122 [1] = assay: Antiproliferative activity against human NCI-H3122 cells assessed as reduction in cell viability incubated for 72 hrs by MTT assay; settings: NCI-H3122, 72 h
L02 = assay: Antiproliferative activity against human L02 cells assessed as reduction in cell viability at 5 uM incubated for 72 hrs by MTT assay relative to Ceritinib; format: cell-based; settings: l02, 72 h
How it was run: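 Normal human liver LO2 cells were grown at 37 °C, 5% CO₂ with 10% FBS and seeded at 2−5 × 10³ per well for 24 h. Compound was added at 5 μM for 72 h, followed by MTT for 1−4 h and absorbance read at 450 nm. Inhibition rate was taken from OD.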

[2] = target: T1, ALK tyrosine kinase receptor (Homo sapiens, UniProt Q9UM73); assay: Inhibition of N-terminal GST tagged human ALK cytoplasmic domain (1058 to 1620 residues) expressed in Sf21 cells at 20 nM incubated for 10 mins by mobility shift assay
Target sequence in this assay (Q9UM73 19-1620 limits assumed): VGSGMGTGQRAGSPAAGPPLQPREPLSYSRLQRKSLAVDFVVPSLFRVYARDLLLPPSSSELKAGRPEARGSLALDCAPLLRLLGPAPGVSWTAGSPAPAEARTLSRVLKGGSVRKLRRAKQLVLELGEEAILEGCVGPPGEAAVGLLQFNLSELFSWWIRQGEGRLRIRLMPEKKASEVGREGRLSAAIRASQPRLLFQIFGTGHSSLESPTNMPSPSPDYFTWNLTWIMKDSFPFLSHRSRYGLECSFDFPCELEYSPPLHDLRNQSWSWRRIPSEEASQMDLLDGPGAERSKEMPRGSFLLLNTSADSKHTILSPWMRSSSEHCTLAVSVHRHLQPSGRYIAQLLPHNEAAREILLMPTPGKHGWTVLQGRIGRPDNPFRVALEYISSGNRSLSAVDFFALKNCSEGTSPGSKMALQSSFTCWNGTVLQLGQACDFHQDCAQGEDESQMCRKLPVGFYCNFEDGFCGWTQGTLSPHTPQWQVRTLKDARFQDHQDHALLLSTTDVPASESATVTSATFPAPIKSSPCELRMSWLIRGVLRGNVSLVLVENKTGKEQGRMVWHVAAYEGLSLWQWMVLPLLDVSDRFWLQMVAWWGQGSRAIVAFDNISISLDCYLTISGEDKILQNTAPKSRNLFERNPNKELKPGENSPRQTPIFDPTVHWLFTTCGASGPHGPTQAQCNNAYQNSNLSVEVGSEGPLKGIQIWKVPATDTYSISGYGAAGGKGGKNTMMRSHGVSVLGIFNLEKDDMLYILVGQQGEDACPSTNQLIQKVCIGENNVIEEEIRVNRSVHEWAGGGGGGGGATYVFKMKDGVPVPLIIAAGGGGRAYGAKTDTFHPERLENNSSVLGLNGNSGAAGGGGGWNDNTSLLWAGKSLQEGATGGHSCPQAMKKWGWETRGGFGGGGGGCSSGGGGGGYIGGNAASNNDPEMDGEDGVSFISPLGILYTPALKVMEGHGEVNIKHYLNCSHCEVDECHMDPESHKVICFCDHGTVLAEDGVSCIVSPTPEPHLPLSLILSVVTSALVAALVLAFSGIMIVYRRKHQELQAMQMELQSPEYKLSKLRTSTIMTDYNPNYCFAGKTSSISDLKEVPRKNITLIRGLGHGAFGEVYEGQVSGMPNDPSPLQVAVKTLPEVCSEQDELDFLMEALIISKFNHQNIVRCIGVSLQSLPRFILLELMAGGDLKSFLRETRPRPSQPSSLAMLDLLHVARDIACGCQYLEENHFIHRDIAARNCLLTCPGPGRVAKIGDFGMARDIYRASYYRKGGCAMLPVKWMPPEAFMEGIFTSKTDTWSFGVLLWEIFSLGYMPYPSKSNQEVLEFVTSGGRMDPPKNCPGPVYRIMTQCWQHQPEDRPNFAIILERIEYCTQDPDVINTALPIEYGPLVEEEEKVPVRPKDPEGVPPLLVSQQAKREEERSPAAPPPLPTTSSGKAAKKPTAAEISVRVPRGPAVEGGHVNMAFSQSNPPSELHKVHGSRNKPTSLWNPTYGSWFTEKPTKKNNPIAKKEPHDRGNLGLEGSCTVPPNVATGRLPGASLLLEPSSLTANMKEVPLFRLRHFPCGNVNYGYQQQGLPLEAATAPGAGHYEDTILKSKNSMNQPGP

[3] = target: T1, ALK tyrosine kinase receptor; assay: Inhibition of N-terminal GST tagged human ALK cytoplasmic domain (1058 to 1620 residues) expressed in Sf21 cells at 200 nM incubated for 10 mins by mobility shift assay
Target sequence in this assay (Q9UM73 19-1620 limits assumed): as above

[4] = target: T1, ALK tyrosine kinase receptor; assay: Inhibition of N-terminal GST tagged human ALK cytoplasmic domain (1058 to 1620 residues) expressed in Sf21 cells by mobility shift assay
How it was run: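 Wild-type ALK, kinase substrate and ATP at Km were combined with compound in kinase buffer and incubated 10 min at room temperature. Read-out was by mobility shift, and IC50 was derived by curve fitting.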
Target sequence in this assay (Q9UM73 whole entry, the tested form may be a part): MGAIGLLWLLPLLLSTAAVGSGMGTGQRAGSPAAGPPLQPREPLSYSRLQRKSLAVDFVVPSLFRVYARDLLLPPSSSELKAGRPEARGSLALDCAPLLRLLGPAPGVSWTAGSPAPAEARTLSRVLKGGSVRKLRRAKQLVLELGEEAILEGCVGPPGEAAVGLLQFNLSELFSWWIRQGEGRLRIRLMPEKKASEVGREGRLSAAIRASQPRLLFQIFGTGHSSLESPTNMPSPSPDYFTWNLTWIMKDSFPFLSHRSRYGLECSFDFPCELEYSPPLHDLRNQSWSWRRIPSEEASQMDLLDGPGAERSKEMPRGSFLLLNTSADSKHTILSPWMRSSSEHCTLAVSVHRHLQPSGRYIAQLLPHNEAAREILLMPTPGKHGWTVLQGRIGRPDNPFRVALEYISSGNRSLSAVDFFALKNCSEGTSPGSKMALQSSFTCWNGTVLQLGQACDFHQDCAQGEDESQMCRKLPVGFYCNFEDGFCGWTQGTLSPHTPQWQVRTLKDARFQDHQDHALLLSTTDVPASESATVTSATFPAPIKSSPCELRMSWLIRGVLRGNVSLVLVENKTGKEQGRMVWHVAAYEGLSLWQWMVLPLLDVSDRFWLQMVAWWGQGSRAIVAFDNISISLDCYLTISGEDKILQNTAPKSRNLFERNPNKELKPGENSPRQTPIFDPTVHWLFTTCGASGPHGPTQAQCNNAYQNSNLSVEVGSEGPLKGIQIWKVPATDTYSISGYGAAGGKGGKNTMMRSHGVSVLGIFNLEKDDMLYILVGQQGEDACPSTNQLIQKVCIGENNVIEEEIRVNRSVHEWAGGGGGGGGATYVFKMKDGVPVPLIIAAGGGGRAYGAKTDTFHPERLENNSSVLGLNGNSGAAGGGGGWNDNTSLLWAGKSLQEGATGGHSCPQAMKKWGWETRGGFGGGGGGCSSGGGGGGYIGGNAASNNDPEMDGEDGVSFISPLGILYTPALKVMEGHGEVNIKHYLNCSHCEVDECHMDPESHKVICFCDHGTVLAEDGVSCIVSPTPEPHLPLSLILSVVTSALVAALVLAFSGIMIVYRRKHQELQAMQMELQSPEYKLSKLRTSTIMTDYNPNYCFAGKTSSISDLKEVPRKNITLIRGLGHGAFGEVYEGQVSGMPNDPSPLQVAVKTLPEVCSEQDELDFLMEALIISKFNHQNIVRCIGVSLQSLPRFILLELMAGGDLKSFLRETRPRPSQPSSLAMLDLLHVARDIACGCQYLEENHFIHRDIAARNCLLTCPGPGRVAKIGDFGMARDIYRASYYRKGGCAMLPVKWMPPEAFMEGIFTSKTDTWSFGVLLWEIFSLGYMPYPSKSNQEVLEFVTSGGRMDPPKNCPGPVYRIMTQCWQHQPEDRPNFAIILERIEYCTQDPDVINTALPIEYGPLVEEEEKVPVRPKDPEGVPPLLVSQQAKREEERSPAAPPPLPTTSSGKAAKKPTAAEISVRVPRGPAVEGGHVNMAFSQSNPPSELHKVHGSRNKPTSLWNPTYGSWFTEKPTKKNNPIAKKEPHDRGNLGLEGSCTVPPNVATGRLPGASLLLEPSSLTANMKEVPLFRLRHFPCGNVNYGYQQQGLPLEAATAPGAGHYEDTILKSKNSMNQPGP

[5] = target: T1, ALK tyrosine kinase receptor; assay: Inhibition of ALK phosphorylation in human NCI-H3122 cells at 10 to 500 nM incubated for 24 hrs by western blot analysis; format: cell-based; settings: dose 10-500 nM
How it was run: (§1)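 H3122 cells were exposed for 24 h at 37 °C to 0, 10, 50, 200 or 500 nM, then lysed in RIPA buffer with protease/phosphatase inhibitors and 1 mM PMSF. Protein was BCA-normalized and run on SDS−PAGE to PVDF. Primary antibodies were applied overnight at 4 °C in 5% BSA/TBST, then HRP secondary (1/5000, 1 h). Detection was by chemiluminescence.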
Target sequence in this assay (Q9UM73 19-1620 limits assumed): as the sequence (Q9UM73 19-1620 limits assumed) above

[6] = AUC (0 to infinity) in Sprague-Dawley rat at 10 mg/kg, po measured upto 24 hrs by LC-MS/MS analysis; format: ADME, organism-based; set-up: route oral, dose 10 mg/kg, time <=24; settings: in vivo
How it was run: (§2)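 Male SD rats (200−220 g, n = 3 per group) received 1 mg/kg iv in 5% DMA/10% Solutol HS 15/85% saline, or 10 mg/kg orally in 0.5% CMC-Na. Jugular-vein blood was drawn to 24 h, and plasma was kept at −80 °C. Plasma levels were quantified by LC−MS/MS (LLOQ 1 ng/mL), and parameters were derived by noncompartmental analysis.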

[7] = target: T1, ALK tyrosine kinase receptor; assay: Covalent inhibition of N-terminal GST tagged human ALK cytoplasmic domain (1058 to 1620 residues) expressed in Sf21 cells in presence of high ATP levels
Target sequence in this assay (Q9UM73 whole entry, the tested form may be a part): as the sequence (Q9UM73 whole entry, the tested form may be a part) above

[8] = target: T1, ALK tyrosine kinase receptor; assay: Inhibition of ALK in human NCI-H3122 cells assessed as decrease in STAT3 expression levels at 10 to 500 nM incubated for 24 hrs by western blot analysis; format: cell-based; settings: dose 10-500 nM; how it was run: as §1
Target sequence in this assay (Q9UM73 19-1620 limits assumed): as the sequence (Q9UM73 19-1620 limits assumed) above

[9] = Oral bioavailability in Sprague-Dawley rat at 10 mg/kg measured upto 24 hrs by LC-MS/MS analysis; format: ADME, organism-based; settings: in vivo; how it was run: as §2
[10] = target: T1, ALK tyrosine kinase receptor; assay: Inhibition of ALK in human NCI-H3122 cells assessed as downregulation of AKT expression levels at 10 to 500 nM incubated for 24 hrs by western blot analysis; format: cell-based; settings: dose 10-500 nM; how it was run: as §1
Target sequence in this assay (Q9UM73 19-1620 limits assumed): as above

[11] = Clearance in Sprague-Dawley rat at 1 mg/kg, iv measured upto 24 hrs by LC-MS/MS analysis; format: ADME, organism-based; settings: in vivo; how it was run: as §2
[12] = Toxicity in Balb/c mouse xenografted with human NCI-H3122 cells assessed as change in body weight at 10 to 50 mg/kg/day, po and measured every 3 days for 15 days; format: organism-based; settings: in vivo, 360 h, dose 10-50 mg/kg/day, time 15 day
How it was run: (§3)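 Female BALB/c nude mice, 6−7 weeks old and 18−22 g, were implanted sc with 5 × 10⁶ exponential-phase H3122 cells in 0.1 mL serum- and antibiotic-free medium. At 150−200 mm³ they were randomized (6 per group) and dosed orally once daily at 10, 20 or 50 mg/kg in 10% NMP/90% PEG300, with a vehicle group. Body weight and caliper tumor volume (a × b²/2) were recorded every 3 days. TGI versus vehicle was determined after 15 days.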

[13] = target: T1, ALK tyrosine kinase receptor; assay: Inhibition of ALK in human NCI-H3122 cells assessed as downregulation of STAT3 phosphorylation levels at 10 to 500 nM incubated for 24 hrs by western blot analysis; format: cell-based; settings: dose 10-500 nM; how it was run: as §1
Target sequence in this assay (Q9UM73 19-1620 limits assumed): as above

[14] = Binding affinity to L-cysteine assessed as molecular mass incubated for 8 hrs by LC-MS analysis
How it was run: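 L-cysteine incubated in water with a 5-fold molar excess of compound (or DMSO) for 8 h at 4 °C; reaction mixtures analysed by LC–MS on an ion trap mass spectrometer to detect adduct mass.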

[15] = Half life in Sprague-Dawley rat at 10 mg/kg, po measured upto 24 hrs by LC-MS/MS analysis; format: ADME, organism-based; settings: in vivo; how it was run: as §2
[16] = target: T1, ALK tyrosine kinase receptor; assay: Inhibition of ALK in human NCI-H3122 cells assessed as decrease in phosphorylation of AKT at 10 to 500 nM incubated for 24 hrs by western blot analysis; format: cell-based; settings: dose 10-500 nM; how it was run: as §1
[17] = target: T2, Receptor-type tyrosine-protein kinase FLT3 (Homo sapiens, UniProt P36888); assay: Inhibition of FLT3 (unknown origin)
T2 sequence (P36888 whole entry): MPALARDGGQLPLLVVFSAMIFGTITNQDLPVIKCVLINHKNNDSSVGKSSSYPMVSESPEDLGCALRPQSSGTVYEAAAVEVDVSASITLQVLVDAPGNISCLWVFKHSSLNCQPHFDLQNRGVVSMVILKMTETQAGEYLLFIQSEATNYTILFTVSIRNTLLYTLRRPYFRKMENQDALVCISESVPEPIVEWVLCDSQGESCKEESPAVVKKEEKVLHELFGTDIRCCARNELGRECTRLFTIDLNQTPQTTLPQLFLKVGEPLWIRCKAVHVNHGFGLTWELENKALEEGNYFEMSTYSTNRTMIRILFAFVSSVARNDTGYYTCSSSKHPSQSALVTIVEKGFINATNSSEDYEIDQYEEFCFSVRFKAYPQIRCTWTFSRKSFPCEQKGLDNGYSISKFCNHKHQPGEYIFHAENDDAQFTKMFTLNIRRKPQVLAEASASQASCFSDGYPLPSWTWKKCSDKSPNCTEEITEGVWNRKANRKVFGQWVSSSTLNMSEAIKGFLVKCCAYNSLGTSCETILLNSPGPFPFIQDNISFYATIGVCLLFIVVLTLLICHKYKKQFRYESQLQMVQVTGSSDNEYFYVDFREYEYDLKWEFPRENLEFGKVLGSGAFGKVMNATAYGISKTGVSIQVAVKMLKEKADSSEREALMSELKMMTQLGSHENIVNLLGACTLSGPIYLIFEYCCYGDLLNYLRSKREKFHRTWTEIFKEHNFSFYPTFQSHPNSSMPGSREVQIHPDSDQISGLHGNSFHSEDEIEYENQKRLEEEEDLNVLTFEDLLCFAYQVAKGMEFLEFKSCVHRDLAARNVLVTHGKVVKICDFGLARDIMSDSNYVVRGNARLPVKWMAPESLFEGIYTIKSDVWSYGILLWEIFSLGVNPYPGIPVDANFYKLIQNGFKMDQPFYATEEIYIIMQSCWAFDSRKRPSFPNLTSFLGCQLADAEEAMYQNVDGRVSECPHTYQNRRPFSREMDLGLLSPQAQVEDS

NCI-H3122 [18] = assay: Antitumor activity against human NCI-H3122 cells xenografted in Balb/c nude mouse assessed as tumor growth inhibition administered orally and measured every 3 days for 15 days by vernier caliper method; format: functional, cell-based; settings: time 15.0 day; how it was run: as §3
[19] = target: Fibroblast growth factor receptor 2 (Homo sapiens, UniProt P21802); assay: Inhibition of FGFR2 (unknown origin)
Fibroblast growth factor receptor 2, sequence (P21802 whole entry): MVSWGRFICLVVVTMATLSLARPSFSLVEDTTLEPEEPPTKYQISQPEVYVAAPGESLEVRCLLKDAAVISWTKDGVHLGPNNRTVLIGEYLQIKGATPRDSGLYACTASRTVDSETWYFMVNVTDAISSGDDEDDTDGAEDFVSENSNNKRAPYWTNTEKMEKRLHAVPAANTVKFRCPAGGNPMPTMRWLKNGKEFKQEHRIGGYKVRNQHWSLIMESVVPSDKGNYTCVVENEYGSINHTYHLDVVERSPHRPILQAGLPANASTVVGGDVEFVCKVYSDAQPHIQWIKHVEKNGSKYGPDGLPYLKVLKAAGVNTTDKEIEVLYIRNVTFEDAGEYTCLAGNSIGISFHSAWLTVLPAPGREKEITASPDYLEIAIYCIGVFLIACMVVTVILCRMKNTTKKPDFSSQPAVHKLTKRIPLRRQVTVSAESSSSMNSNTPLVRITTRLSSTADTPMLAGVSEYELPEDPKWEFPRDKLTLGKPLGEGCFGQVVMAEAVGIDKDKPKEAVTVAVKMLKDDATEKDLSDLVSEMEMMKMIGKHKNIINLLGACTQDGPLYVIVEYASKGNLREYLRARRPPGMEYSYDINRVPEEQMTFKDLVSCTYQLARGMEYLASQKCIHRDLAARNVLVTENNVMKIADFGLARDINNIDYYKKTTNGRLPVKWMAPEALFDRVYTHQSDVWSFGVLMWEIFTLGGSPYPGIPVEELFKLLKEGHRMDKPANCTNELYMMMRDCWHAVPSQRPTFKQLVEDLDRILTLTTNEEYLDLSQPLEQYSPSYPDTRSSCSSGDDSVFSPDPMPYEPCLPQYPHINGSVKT

NCI-H3122 [20] = assay: Antitumor activity against human NCI-H3122 cells xenografted in Balb/c nude mouse assessed as tumor growth inhibition at 50 mg/kg/day, po and measured 15 days post treatment by vernier caliper method relative to control; format: functional; settings: 360 h, time 15 day, read-out: TGI; how it was run: as §3
NCI-H3122 [21] = assay: Antitumor activity against human NCI-H3122 cells xenografted in Balb/c nude mouse assessed as tumor growth inhibition at 10 mg/kg/day, po and measured 15 days post treatment by vernier caliper method relative to control; format: functional; settings: 360 h, time 15 day, read-out: TGI; how it was run: as §3
[22] = tested on: ALK tyrosine kinase receptor (Homo sapiens), Q9UM73 [L1196M]; settings: Sf21, dose 200.0 nM, time 10.0 min
ALK tyrosine kinase receptor (Homo sapiens), Q9UM73 [L1196M], sequence (Q9UM73 whole entry L1196M, looked up): as the sequence (Q9UM73 whole entry, the tested form may be a part) above, with L1196M counted along it

NCI-H3122 [23] = assay: Antitumor activity against human NCI-H3122 cells xenografted in Balb/c nude mouse assessed as tumor growth inhibition at 20 mg/kg/day, po and measured 15 days post treatment by vernier caliper method relative to control; format: functional; settings: 360 h, time 15 day, read-out: TGI; how it was run: as §3
[24] = Cmax in Sprague-Dawley rat at […] measured upto 24 hrs by LC-MS/MS analysis; format: ADME, organism-based; set-up: route intravenous, dose 1 mg/kg, time <=24; settings: in vivo
[25] = Volume of distribution at steady state in Sprague-Dawley rat at 1 mg/kg, iv measured upto 24 hrs by LC-MS/MS analysis; format: ADME, organism-based; settings: in vivo, read-out: Vdss; how it was run: as §2
[26] = Tmax in Sprague-Dawley rat at […] measured upto 24 hrs by LC-MS/MS analysis; format: ADME, organism-based; settings: in vivo

SMILES: C=CC(=O)NCCCCCCCCNC(=O)CCN1CCC(c2cc(OC(C)C)c(Nc3ncc(Cl)c(Nc4ccccc4S(=O)(=O)C(C)C)n3)cc2C)CC1
- pIC50 (NCI-H3122 [1]): 6.14
- Activity (L02): Non-Toxic
- inhibition [2]: Active
- inhibition [3]: Active

SMILES: C=CC(=O)NCCOCCOCCNC(=O)CCN1CCC(c2cc(OC(C)C)c(Nc3ncc(Cl)c(Nc4ccccc4S(=O)(=O)C(C)C)n3)cc2C)CC1
- inhibition [2]: Active
- inhibition [3]: Active

SMILES: CCC(=O)NCCOCCNC(=O)CCN1CCC(c2cc(OC(C)C)c(Nc3ncc(Cl)c(Nc4ccccc4S(=O)(=O)C(C)C)n3)cc2C)CC1
- pIC50 [4]: 7.88

SMILES: C=CC(=O)NCCOCCNC(=O)CCN1CCC(c2cc(OC(C)C)c(Nc3ncc(Cl)c(Nc4ccccc4S(=O)(=O)C(C)C)n3)cc2C)CC1
- inhibition [5]: Active
- AUC(0-inf) [6]: 859 ng·h/mL
- pIC50 [7]: 8.85
- inhibition [8]: Active
- bioavailability [9]: 12.1%
- inhibition [10]: Active
- pIC50 (NCI-H3122 [1]): 6.82
- clearance [11]: 17 mL/min/kg
- pIC50 [4]: 9.30
- Activity (L02): Non-Toxic
- Activity [12]: Non-Toxic
- inhibition [13]: Active
- Activity [14]: 891 Da
- half-life [15]: 2.89 h
- inhibition [16]: Active
- pIC50 [17]: 6.06
- inhibition [2]: Active
- inhibition [3]: Active
- TGI (NCI-H3122 [18]): Dose-dependent effect
- pIC50 [19]: < 6.00
- inhibition in vivo at 50 mg/kg/day (NCI-H3122 [20]): 62%
- inhibition in vivo at 10 mg/kg/day (NCI-H3122 [21]): 39.7%
- inhibition [22]: Active
- inhibition in vivo at 20 mg/kg/day (NCI-H3122 [23]): 49.7%
- Cmax [24]: 157 ng/mL
- Vd [25]: 2.81 L/kg
- Tmax [26]: 2.67 h

SMILES: Cc1cc(Nc2ncc(Cl)c(Nc3ccccc3S(=O)(=O)C(C)C)n2)c(OC(C)C)cc1C1CCNCC1 [CERITINIB]
- pIC50 (NCI-H3122 [1]): 5.96
- inhibition [22]: Active
- inhibition in vivo at 20 mg/kg/day (NCI-H3122 [23]): 34%

SMILES: C=CC(=O)NCCCNC(=O)CCN1CCC(c2cc(OC(C)C)c(Nc3ncc(Cl)c(Nc4ccccc4S(=O)(=O)C(C)C)n3)cc2C)CC1
- pIC50 (NCI-H3122 [1]): 5.94
- Activity (L02): Non-Toxic
- inhibition [2]: Active
- inhibition [3]: Active

SMILES: C=CC(=O)NCCOCCOCCOCCNC(=O)CCN1CCC(c2cc(OC(C)C)c(Nc3ncc(Cl)c(Nc4ccccc4S(=O)(=O)C(C)C)n3)cc2C)CC1
- pIC50 (NCI-H3122 [1]): 6.21
- Activity (L02): Non-Toxic
- inhibition [2]: Active
- inhibition [3]: Active

SMILES: C=CC(=O)NCCCCNC(=O)CCN1CCC(c2cc(OC(C)C)c(Nc3ncc(Cl)c(Nc4ccccc4S(=O)(=O)C(C)C)n3)cc2C)CC1
- inhibition [2]: Active
- inhibition [3]: Active

SMILES: C=CC(=O)NCCCCCCNC(=O)CCN1CCC(c2cc(OC(C)C)c(Nc3ncc(Cl)c(Nc4ccccc4S(=O)(=O)C(C)C)n3)cc2C)CC1
- pIC50 (NCI-H3122 [1]): 6.12
- Activity (L02): Non-Toxic
- inhibition [2]: Active
- inhibition [3]: Active
